The text below walks through data of ChEMBL document CHEMBL4428110, “Synthesis and bioactivity of novel isoxazole chalcone derivatives on tyrosinase and melanin synthesis in murine B16 cells for the treatment of vitiligo” (Bioorg Med Chem, 2016).

The target in one data set is T1, Tyrosinase (Agaricus bisporus, UniProt O42713).
T1 sequence (O42713 whole entry): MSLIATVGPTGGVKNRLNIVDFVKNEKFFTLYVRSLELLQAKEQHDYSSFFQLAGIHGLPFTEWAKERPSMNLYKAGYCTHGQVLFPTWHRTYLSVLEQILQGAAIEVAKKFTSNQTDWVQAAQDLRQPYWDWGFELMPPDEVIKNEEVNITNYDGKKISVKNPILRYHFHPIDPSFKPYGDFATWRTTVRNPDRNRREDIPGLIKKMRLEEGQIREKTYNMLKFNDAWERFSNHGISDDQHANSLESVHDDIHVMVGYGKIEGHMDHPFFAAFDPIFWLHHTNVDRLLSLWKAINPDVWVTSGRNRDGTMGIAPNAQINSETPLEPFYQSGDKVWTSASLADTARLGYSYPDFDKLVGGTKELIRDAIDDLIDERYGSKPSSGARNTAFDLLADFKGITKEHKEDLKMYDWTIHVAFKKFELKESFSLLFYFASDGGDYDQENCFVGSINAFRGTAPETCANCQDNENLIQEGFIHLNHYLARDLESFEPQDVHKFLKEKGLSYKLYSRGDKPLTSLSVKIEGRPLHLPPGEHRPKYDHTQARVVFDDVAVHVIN
Briefly: Activation of mushroom tyrosinase using L-tyrosine as substrate preincubated for 5 mins followed by substrate addition measured after 30 mins by ELISA. The essentials: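 Mushroom tyrosinase activation: test compounds (0.5–300 μM) in DMSO preincubated with enzyme 5 min at 25–30 °C, then L-tyrosine (2 mM, 0.1 mL) added and incubated a further 30 min; absorbance read at 490 nm. Rate of activation = [(C−D)−(A−B)]/(A−B)×100, A being the enzyme-only system. EC50 reported as mean ± SD of three independent experiments.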
On the technique in general: ELISA stands for enzyme-linked immunosorbent assay.

The next data set deals with B16-F10. Nature of the data set: Cytotoxicity against mouse B16F10 cells assessed as reduction in cell viability at 50 uM after 24 hrs by CCK-8 assay. In kind it is cell-based. Particulars: b16-f10, 24 h. The essentials: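 Viability: B16F10 cells (DMEM, 10% FBS, 37 °C, 5% CO2) plated at 5×10³ cells/well in 96-well plates, left 12 h, then given fresh medium with 50 μM compound for 24 h. After a cold PBS wash, CCK-8 added for 2 h at 37 °C and absorbance read at 450 nm. Proliferation expressed relative to untreated control; mean ± SD of three experiments.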
Background: Formazan colour is commonly taken as a measure of viable cells.

The target in data set [1] is T2, Tyrosinase (Mus musculus) (UniProt P11344).
T2 sequence (whole entry): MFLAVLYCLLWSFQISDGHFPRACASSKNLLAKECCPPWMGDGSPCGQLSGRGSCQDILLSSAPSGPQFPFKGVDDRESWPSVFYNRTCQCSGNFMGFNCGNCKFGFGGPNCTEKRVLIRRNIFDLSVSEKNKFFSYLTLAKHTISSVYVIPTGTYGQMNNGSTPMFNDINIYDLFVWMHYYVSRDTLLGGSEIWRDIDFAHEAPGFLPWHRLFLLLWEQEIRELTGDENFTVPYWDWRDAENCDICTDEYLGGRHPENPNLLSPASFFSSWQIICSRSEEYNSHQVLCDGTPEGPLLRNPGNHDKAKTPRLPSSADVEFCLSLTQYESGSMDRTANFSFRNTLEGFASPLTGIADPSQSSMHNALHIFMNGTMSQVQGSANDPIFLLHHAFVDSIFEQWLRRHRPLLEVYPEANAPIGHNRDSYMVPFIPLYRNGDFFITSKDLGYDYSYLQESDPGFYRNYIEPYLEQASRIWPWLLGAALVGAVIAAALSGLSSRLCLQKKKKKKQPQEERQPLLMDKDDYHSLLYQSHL
Briefly: Activation of tyrosinase in mouse B16F10 cells assessed as melanin production at 50 uM after 48 hrs by spectrophotometric analysis relative to control. Type of data set: cell-based. The essentials:
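B16F10 cells grown in DMEM with 10% heat-inactivated FBS and penicillin/streptomycin at 37 °C, 5% CO2. Seeded at 5×10⁵ cells/well in 6-well plates for 24 h, then exposed to 50 μM compound for 48 h. After a cold PBS wash, cells were lysed in RIPA buffer 40 min on ice and dissolved in 1 M NaOH 2 h at 60 °C. Melanin was read at 405 nm and normalized; three separate experiments.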

Data set [2] has as its target T2, Tyrosinase (Mus musculus). Nature of the data set: Potency index, ratio of compound activity to 8-MOP activity for tyrosinase activation in mouse B16F10 cells assessed as melanin production. Type of data set: cell-based.

Calls of active or inactive are those of the source. The calls are words filed in the database; no cut-off is given here.

As for `COc1ccc(-c2cc(COc3ccc(C(=O)/C=C/c4ccccc4)cc3)on2)cc1`, the EC50 – broadly, the concentration that produces a half-maximal response – on Tyrosinase stood at 47.2 µM. Moreover, in the data set on B16-F10, the Activity entry is given as “Non-Toxic”.
`O=C(/C=C/c1ccccc1)c1ccc(OCc2cc(-c3cccc(F)c3)no2)cc1` yielded an EC50 on Tyrosinase of 21.3 µM. Besides, the Activity result was “Non-Toxic” with B16-F10 and 330% in data set [1]. For the same compound, in data set [2], the Ratio came out at 4.
Take `O=C(/C=C/c1ccccc1)c1ccc(CCc2cn(Cc3ccc(Cl)cc3)nn2)cc1`: it took 23.9 µM to reach a half-maximal effect at Tyrosinase (EC50).
`O=C(/C=C/c1ccccc1)c1ccc(OCc2cc(-c3ccc(Cl)cc3)no2)cc1` displayed an EC50 on Tyrosinase of 8.1 µM. Besides, in the data set with B16-F10, the Activity result is reported as “Non-Toxic”.
At Tyrosinase, `O=C(/C=C/c1ccccc1)c1ccc(OCc2cc(-c3cc(Cl)cc(Cl)c3)no2)cc1` gave an EC50 of 12.7 µM. The Activity result in the data set on B16-F10 is “Non-Toxic”; in data set [1] it was 57%.
In the case of `O=C(/C=C/c1ccccc1)c1ccc(OCc2cc(-c3cccc(Cl)c3)no2)cc1`, at Tyrosinase, the EC50 came out at 23.8 µM. The Activity entry with B16-F10 is “Non-Toxic”.
Compound `O=C(/C=C/c1ccc(Cl)cc1)c1ccc2nc(NC(=O)c3ccccc3)sc2c1` had an EC50 on Tyrosinase of 9.6 µM.
Take `O=C(/C=C/c1ccc(Cl)cc1)c1ccc(NC(=O)c2ccccc2)cc1`: the EC50 at Tyrosinase was 21.1 µM.
Compound `O=C(/C=C/c1ccccc1)c1ccc(OCc2cc(-c3ccc(F)c(F)c3)no2)cc1` showed an EC50 on Tyrosinase of 1.3 µM. Besides, the Activity entry in the data set on B16-F10 is “Non-Toxic”; in data set [1], 463%. The Ratio in data set [2] is 3.
Regarding `O=C(/C=C/c1ccccc1)c1ccc(OCc2cc(-c3ccccc3)no2)cc1`, the EC50 on Tyrosinase is 78.1 µM. In the data set with B16-F10, the Activity entry is “Non-Toxic”.
On Tyrosinase, `Cc1ccc(S(=O)(=O)Nc2ccc(C(=O)/C=C/c3ccc(Cl)cc3)cc2)cc1` displayed an EC50 of 25.8 µM.
For the compound `COc1cccc(Cn2cc(CCc3ccc(C(=O)/C=C/c4ccccc4)cc3)nn2)c1`, at Tyrosinase, it took 37.4 µM to reach a half-maximal effect (EC50).
Turning to `CN(C)c1ccc(-c2cc(COc3ccc(C(=O)/C=C/c4ccccc4)cc3)on2)cc1`, the response on Tyrosinase was half-maximal at 28.9 µM (EC50). Besides, the Activity result in the data set on B16-F10 is “Non-Toxic”.
The compound `O=C(/C=C/c1ccccc1)c1ccc(CCc2cn(Cc3ccc(F)cc3)nn2)cc1` gave an EC50 on Tyrosinase of 14.6 µM.
At Tyrosinase, `O=C(/C=C/c1ccccc1)c1ccc(OCc2cc(-c3ccc([N+](=O)[O-])cc3)no2)cc1` showed an EC50 of more than 100 µM. The Activity result in the data set with B16-F10 is given as “Non-Toxic”.
In turn, `O=C(/C=C/c1ccccc1)c1ccc(OCc2cc(-c3ccc(Cl)c(F)c3)no2)cc1` had an EC50 at Tyrosinase of 3 µM. The Activity entry in the data set with B16-F10 was “Non-Toxic”. Also, the result in data set [1] was Active.
For `O=C(/C=C/c1ccccc1)c1ccc(OCc2cc(-c3ccc4c(c3)OCCO4)no2)cc1`, the concentration for a half-maximal effect (EC50) at Tyrosinase was more than 100 µM. Besides, the Activity result in the data set on B16-F10 was “Non-Toxic”; in data set [1], 438%. Moreover, the Ratio in data set [2] amounted to 4.
For `Cc1ccc(-c2cc(COc3ccc(C(=O)/C=C/c4ccccc4)cc3)on2)o1`, the EC50 on Tyrosinase was 35.6 µM. In addition, the Activity result with B16-F10 is on record as “Non-Toxic”.
At Tyrosinase, `COc1ccccc1-c1cc(COc2ccc(C(=O)/C=C/c3ccccc3)cc2)on1` showed an EC50 of 65.3 µM. Moreover, the Activity result with B16-F10 is reported as “Non-Toxic”.
In the case of `O=C(/C=C/c1ccccc1)c1ccc(OCc2cc(-c3ccc(I)o3)no2)cc1`, at Tyrosinase, it took 11.4 µM to reach a half-maximal effect (EC50). In the data set on B16-F10, the Activity result was “Non-Toxic”.
On to `Cc1ccc(/C=C/C(=O)c2ccc3nc(NC(=O)c4ccccc4)sc3c2)cc1`, for which a half-maximal response at Tyrosinase (EC50) required 17.1 µM.
The compound `O=C(/C=C/c1ccccc1)c1ccc(OCc2cc(-c3ccc(F)cc3)no2)cc1` returned an EC50 at Tyrosinase of 6.4 µM. Also, in the data set with B16-F10, the Activity entry is “Non-Toxic”.
At Tyrosinase, `Nc1nc2ccc(C(=O)/C=C/c3ccc(Cl)cc3)cc2s1` returned an EC50 of 30.6 µM.
The compound `O=C(/C=C/c1ccccc1)c1ccc(OCc2cc(-c3cccs3)no2)cc1` had an EC50 on Tyrosinase of 56.2 µM. Besides, the Activity entry in the data set on B16-F10 is on record as “Non-Toxic”.
With `COc1c2occc2cc2ccc(=O)oc12` [METHOXSALEN], the EC50 at Tyrosinase turned out to be 14.8 µM. The Activity in data set [1] worked out at 115%.
`O=C(/C=C/c1ccccc1)c1ccc(OCc2cc(-c3cccc(OC(F)(F)F)c3)no2)cc1`: the EC50 on Tyrosinase amounted to 25.5 µM. The Activity result in the data set with B16-F10 is reported as “Non-Toxic”. The result in data set [1] was Active.
`O=C(/C=C/c1ccccc1)c1ccc(CCc2cn(Cc3cccc(Cl)c3)nn2)cc1`: at Tyrosinase, the EC50 is 11.9 µM.
As to `O=C(/C=C/c1ccccc1)c1ccc(CCc2cn(Cc3ccc(Cl)c(Cl)c3)nn2)cc1`, the EC50 on Tyrosinase is 1.71 µM.
`O=C(/C=C/c1ccccc1)c1ccc(OCc2cc(-c3ccc(Cl)c(Cl)c3)no2)cc1`: the EC50 at Tyrosinase came out at 2.5 µM. In addition, the Activity result with B16-F10 is reported as “Non-Toxic”. Besides, the result in data set [1] was Active.
At Tyrosinase, `O=C(/C=C/c1ccccc1)c1ccc(CCc2cn(Cc3cccc(F)c3)nn2)cc1` displayed an EC50 of 5.6 µM.
